Assay results reported in ChEMBL document CHEMBL3826951, “Discovery of Benzocycloalkane Derivatives Efficiently Blocking Bacterial Virulence for the Treatment of Methicillin-Resistant S. aureus (MRSA) Infections by Targeting Diapophytoene Desaturase (CrtN)” (J Med Chem, 2016).
Values after ≈ are worked out from the molar mass of the structure shown.

Experiments:
[1] = molecular target: T1, 4,4'-diapophytoene desaturase (4,4'-diaponeurosporene-forming) (Staphylococcus aureus (strain Newman), UniProt O07855); experiment: Inhibition of diapophytoene desaturase in Staphylococcus aureus Newman assessed as reduction in staphyloxanthin pigment formation after 48 hrs by spectrophotometry; design: species or system Staphylococcus aureus subsp. aureus str. Newman
T1 sequence (O07855 whole entry): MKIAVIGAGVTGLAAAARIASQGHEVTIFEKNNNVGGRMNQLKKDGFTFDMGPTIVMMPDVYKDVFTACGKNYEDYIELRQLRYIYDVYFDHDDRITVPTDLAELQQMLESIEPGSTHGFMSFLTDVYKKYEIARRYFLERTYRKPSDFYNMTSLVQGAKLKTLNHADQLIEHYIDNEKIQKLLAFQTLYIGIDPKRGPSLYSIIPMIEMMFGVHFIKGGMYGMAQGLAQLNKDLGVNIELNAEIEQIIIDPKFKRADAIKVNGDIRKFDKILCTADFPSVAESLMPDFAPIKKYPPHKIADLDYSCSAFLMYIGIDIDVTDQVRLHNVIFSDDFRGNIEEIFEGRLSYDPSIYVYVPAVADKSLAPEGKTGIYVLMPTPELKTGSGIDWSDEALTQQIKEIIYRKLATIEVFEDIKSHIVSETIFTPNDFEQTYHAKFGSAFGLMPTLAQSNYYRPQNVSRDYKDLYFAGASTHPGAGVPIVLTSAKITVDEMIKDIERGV

[2] = molecular target: T1, 4,4'-diapophytoene desaturase (4,4'-diaponeurosporene-forming); experiment: Inhibition of 6x-His-tagged Staphylococcus aureus diapophytoene desaturase expressed in Escherichia coli BL21 (DE3) using diapophytoene substrate after overnight incubation
[3] = Aqueous solubility of the compound in water after 24 hrs by HPLC method; format: physicochemical
Method in brief: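 Excess solid stirred in pure water for 24 h, then filtered. Filtrate analysed by HPLC (10 µL injection). Concentration read against a calibration curve of peak area versus concentration, built from methanol solutions at 50–800 µg/mL.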

[4] = system: Trichophyton rubrum; experiment: Antifungal activity against naftifine-sensitive Trichophyton rubrum after 7 days by serial dilution method; format: functional
Method in brief: (§1)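 Broth serial dilution in 96-well plates per NCCLS recommendations. Medium: RPMI 1640 buffered with 0.165 M MOPS. Fungi were ATCC strains or clinical isolates.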

[5] = system: Trichophyton mentagrophytes; experiment: Antifungal activity against naftifine-sensitive Trichophyton mentagrophytes after 7 days by serial dilution method; format: functional; method in brief: as §1
[6] = system: Trichophyton verrucosum; experiment: Antifungal activity against naftifine-sensitive Trichophyton verrucosum after 7 days by serial dilution method; format: functional; method in brief: as §1
[7] = system: Nannizzia gypsea; experiment: Antifungal activity against naftifine-sensitive Microsporum gypseum after 7 days by serial dilution method; format: functional; method in brief: as §1

Row | SMILES | IC50 [1] | further results
1 | CN(C/C=C/C=C/c1ccccc1)Cc1ccc2c(c1)CCCCC2 | 12.2 nM | 
2 | CN(CC#Cc1ccccc1)Cc1ccc2c(c1)CCCCC2 | > 1250 nM | 
3 | CN(C/C=C/c1ccccc1)Cc1cccc2c1CCC2 | > 2500 nM | 
4 | CN(C/C=C/c1ccc(Br)cc1)Cc1ccc2c(c1)CCCC2.Cl | 1.3 nM | IC50 [2]: 450 nM; solubility at 24 h [3]: 2100 µg/mL
5 | CN(C/C=C/c1ccc(C(F)(F)F)cc1)Cc1ccc2c(c1)CCCC2.Cl | 1.9 nM | IC50 [2]: 500 nM; solubility at 24 h [3]: 690 µg/mL
6 | CC(C)N(C/C=C/c1ccccc1)Cc1ccc2c(c1)CCCCC2 | > 10000 nM | 
7 | CCN(C/C=C/c1ccccc1)Cc1ccc2c(c1)CCCCC2 | > 1250 nM | 
8 | CN(C/C=C/c1ccccc1)Cc1cccc2c1CCCC2 | > 1000 nM | 
9 | C(/C=C/c1ccccc1)=C\COCc1ccc2c(c1)CCCCC2 | > 20000 nM | 
10 | C[C@@H](c1ncncc1F)[C@](O)(Cn1cncn1)c1ccc(F)cc1F [VORICONAZOLE] |  | MIC=<80 [4]: 0.03125 µg/mL (≈ 0.0895 µM); MIC=<80 [5]: 0.03125 µg/mL (≈ 0.0895 µM); MIC=<80 [6]: 0.03125 µg/mL (≈ 0.0895 µM); MIC=<80 [7]: 0.25 µg/mL (≈ 0.716 µM)
11 | Cc1ccc(/C=C/CN(C)Cc2ccc3c(c2)CCCCC3)cc1 | 31 nM | 
12 | Cc1cccc(/C=C/CN(C)Cc2ccc3c(c2)CCCCC3)c1 | 770 nM | 
13 | CN(C/C=C/c1ccccc1)Cc1ccc2c(c1)CCCC2 | 603 nM | 
14 | COc1ccc(/C=C/CN(C)Cc2ccc3c(c2)CCCC3)cc1 | 12.2 nM | 
15 | CN(C/C=C/c1ccccc1F)Cc1ccc2c(c1)CCCCC2 | 246 nM | 
16 | CN(C/C=C/c1ccco1)Cc1ccc2c(c1)CCCCC2 | > 2500 nM | 
17 | CN(C/C=C/c1ccccc1)Cc1cccc2c1CCCCC2 | > 10000 nM | 
18 | CN(C/C=C/c1ccc([N+](=O)[O-])cc1)Cc1ccc2c(c1)CCCC2 | 94.5 nM | 
19 | CN(C/C=C/Cc1ccccc1)Cc1ccc2c(c1)CCCCC2 | > 10000 nM | 

Row | SMILES | IC50 [1] | further results
20 | c1ccc(CCCOCc2ccc3c(c2)CCCCC3)cc1 | > 20000 nM | 
21 | CN(C/C=C/c1ccccc1)Cc1ccc2c(c1)CCC2 | 808 nM | 
22 | CN(C/C=C/c1ccc(Br)cc1)Cc1ccc2c(c1)CCCCC2.Cl | 7.8 nM | IC50 [2]: 410 nM; solubility at 24 h [3]: 570 µg/mL
23 | CN(CCCc1ccccc1)Cc1ccc2c(c1)CCCCC2 | > 10000 nM | 
24 | C/C(=C\c1ccccc1)CN(C)Cc1ccc2c(c1)CCCCC2 | > 10000 nM | 
25 | OC(Cn1cncn1)(Cn1cncn1)c1ccc(F)cc1F [FLUCONAZOLE] |  | MIC=<80 [4]: 1 µg/mL (≈ 3.27 µM); MIC=<80 [5]: 2 µg/mL (≈ 6.53 µM); MIC=<80 [6]: 2 µg/mL (≈ 6.53 µM); MIC=<80 [7]: 8 µg/mL (≈ 26.1 µM)
26 | CN(C/C=C/c1ccc(Cl)cc1)Cc1ccc2c(c1)CCCCC2 | 8.8 nM | 
27 | CN(C/C=C/c1cccc([N+](=O)[O-])c1)Cc1ccc2c(c1)CCCCC2 | > 1000 nM | 
28 | CN(C/C=C/c1ccc(C(F)(F)F)cc1)Cc1ccc2c(c1)CCCCC2 | 10 nM | 
29 | C/C=C/CN(C)Cc1ccc2c(c1)CCCCC2 | > 50000 nM | 
30 | CN(C/C=C/c1ccc([N+](=O)[O-])cc1)Cc1ccc2c(c1)CCCCC2 | 12.4 nM | 
31 | CN(C/C=C/c1ccc(F)cc1)Cc1ccc2c(c1)CCCCC2 | 39.4 nM | 
32 | C(=C\c1ccccc1)/CNCc1ccc2c(c1)CCCCC2 | > 10000 nM | 
33 | CN(C/C=C/c1ccccc1[N+](=O)[O-])Cc1ccc2c(c1)CCCCC2 | > 5000 nM | 
34 | CN(C/C=C/c1ccccc1)Cc1ccc2c(c1)CCCCC2 | 202 nM | 
35 | CN(C/C=C/c1ccc(Cl)cc1)Cc1ccc2c(c1)CCCC2 | 12.8 nM | 
36 | CC(=O)N1CCN(c2ccc(OCC3COC(Cn4ccnc4)(c4ccc(Cl)cc4Cl)O3)cc2)CC1 (stereo not drawn) [KETOCONAZOLE] |  | MIC=<80 [4]: 0.5 µg/mL (≈ 0.941 µM); MIC=<80 [5]: 0.0625 µg/mL (≈ 0.118 µM); MIC=<80 [6]: 0.0625 µg/mL (≈ 0.118 µM); MIC=<80 [7]: 2 µg/mL (≈ 3.76 µM)
37 | CN(C/C=C/C1CCCCC1)Cc1ccc2c(c1)CCCCC2 | > 10000 nM | 
38 | C(=C\c1ccccc1)/COCc1ccc2c(c1)CCCCC2 | > 20000 nM | 
